# D1 mod: allosterically modulates the human D1 dopamine receptor | HEK293 D1, CRE-luciferase, dopamine EC30 potentiation; actives deviate in either direction | B-score at 10 µM | 58,000 compounds, 5.9% hits | AID 641;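 active = luminescence count or its row- and column-corrected plate score outside the 99.7% band of the plate's sample wells, on either side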
# Target sequence (P21728 whole entry, looked up): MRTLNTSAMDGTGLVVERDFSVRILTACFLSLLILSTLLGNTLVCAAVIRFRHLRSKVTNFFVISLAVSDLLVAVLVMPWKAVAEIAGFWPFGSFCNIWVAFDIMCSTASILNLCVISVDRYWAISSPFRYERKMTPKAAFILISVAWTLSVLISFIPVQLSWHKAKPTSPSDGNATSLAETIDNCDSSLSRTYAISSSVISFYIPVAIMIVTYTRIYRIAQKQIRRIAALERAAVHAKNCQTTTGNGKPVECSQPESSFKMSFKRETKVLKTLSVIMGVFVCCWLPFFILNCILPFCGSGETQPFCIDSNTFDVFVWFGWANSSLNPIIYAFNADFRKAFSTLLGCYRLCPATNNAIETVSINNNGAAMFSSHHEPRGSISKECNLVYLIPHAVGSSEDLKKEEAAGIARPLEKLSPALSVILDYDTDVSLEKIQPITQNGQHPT
# HEK293 NFkB inh: lowers PMA/ionomycin-induced NF-kB signal in HEK293 cells. AID 465. HEK-293 NF-kB luciferase reporter, luminescence. 62,000 compounds, 0.21% hits. inhibition, % at 3 µM;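 active = inhibition above the mean of all tested compounds plus 3 SD, cut at about 40% in these data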;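 note: 0% = stimulated DMSO wells and 100% = 10 µM reference inhibitor 5653914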
#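 System – HEK-293 cells with stable firefly luciferase reporter driven by four HIV NF-kB elements · Doses – one dose, 3 µM · Schedule – 1 h compound pre-incubation, 16 h PMA/ionomycin at 37 °C · Technique – luminescence from luciferase substrate reagent · Measure – percent inhibition normalized per plate to DMSO and reference-inhibitor controls · Replicates – tested once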
# E coli RNAP: blocks E. coli RNA polymerase transcription; AID 559; P0A8V2; 62,000 compounds, 0.2% hits; inhibition, %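 (tested at 10 µM)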; fluorescence transcription assay; in the data active = inhibition above about 20%;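 note: 0% = enzyme without compound and 100% = no enzyme blank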
# hDAT+cocaine: modulates human dopamine transporter uptake under cocaine. Q01959. LLC-PK1 hDAT cells, [14C]-dopamine uptake with cocaine IC80; actives deviate in either direction. B-score at 10 µM. 110,000 compounds, 1.3% hits. AID 449768;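 active = Z score or B-score, a plate-position-corrected score, falls beyond the plate's 99.7% confidence bounds, in either direction; inactive = both scores lie inside the 99.7% bounds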;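 note: scored against the spread of the other compound wells on the same plate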
# AP ELISA ortho: orthogonal test for alternative complement pathway inhibitors | Human serum alternative complement pathway, LPS-coated ELISA, C3 deposition; tested in compound mixtures | inhibition, % at 5 µM | 62,000 compounds, 0.08% hits | AID 1235;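 active = inhibition above 30% in each of the two pooled mixtures holding the compound, so the lower value exceeds 30%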;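 note: 0% = serum in Mg-EGTA without compound and 100% = EDTA serum blank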
#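 Test system – human serum alternative complement pathway, C3 deposition on LPS-coated wells · Buffer or medium – diluted human serum in Mg2+-EGTA GVB++ · Compound dosing – 5 µM each compound, pools of ten, 50 µM per pool · Schedule – 1 h serum-compound exposure at 37 °C · Measured by – Anti-C3 ELISA, OD 450 nm · Read-out basis – percent inhibition of C3 deposition onto LPS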
# D1 mod confirm: confirmation of human D1 dopamine receptor allosteric modulators. shares compounds with D1 mod. HEK293 D1 CRE-luciferase, dopamine EC30 potentiation; stronger effect = higher value. luminescence at 10 µM. 2,200 compounds, 88% hits. AID 642;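 active = luminescence in either of two replicates above the same-plate mean plus 3 SD of the low-dose dopamine control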
# D1 ag no DA: activates D1 CRE-luciferase signal without dopamine present; HEK293 D1 CRE-luciferase, luminescence, no dopamine; stronger effect = higher value; luminescence at 10 µM; 1,900 compounds, 0.8% hits; shares compounds with D1 mod; in the data active = luminescence above about 3900
# Isoprot counter: alters isoproterenol CRE-luciferase response in HEK293 cells. shares compounds with D1 mod. HEK293 D1 CRE-luciferase, isoproterenol EC30 counter-screen. calls only at 10 µM. 2,200 compounds, 63% hits. AID 647;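 active = luminescence in either replicate above plate mean of wells with a partly effective reference agonist dose plus 3 SD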;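 note: isoproterenol raises cAMP through native beta-adrenoceptor Gs so signal bypasses D1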
# * marks the source's active call; other numbers are inactive results; i = inactive; · = no result given; + = active, no number. This is one part of a sample in which hits are shown more often than they occur.
SMILES,D1 mod,HEK293 NFkB inh,E coli RNAP,hDAT+cocaine,AP ELISA ortho,D1 mod confirm,D1 ag no DA,Isoprot counter
CCOc1ccccc1NC(=O)C1C2C=CC(O2)C1C(=O)O (stereo unspecified),4.8*,14,4,-0.36,-15,5564,1628,i
O=C(COC(=O)c1ccc(S(=O)(=O)Nc2ccccc2)cc1)NCCN1C(=O)CSC1=O,-0.86,24,8,0.33,-11,·,·,·
COc1ccc(CCNC(=O)c2cc(-c3ccccc3O)n[nH]2)cc1OC,4.4*,9,·,-9.6*,26,8340*,1572,+
COc1nc(Nc2ccc(O)cc2)nc(OC(C(F)(F)F)C(F)(F)F)n1,6.2*,13,9,-0.74,-2,13552*,·,+
CS(=O)(=O)N(Cc1ccccc1)c1ccc(C(=O)N2CCc3ccccc3C2)cc1,·,·,·,-1.9,·,·,·,·
O=C(c1ccc2c(c1)OCO2)N1CCC2(CC1)Oc1ccc(F)cc1C(=O)C21CC(c2ccccc2)=NO1 (stereo unspecified),·,·,·,0.35,·,·,·,·
COc1ccc(CN/C(C)=C(/C#N)C(N)=O)cc1OC,3.5*,15,0,-0.23,13,7928*,·,+
COc1ccc2c(c1OC)C(=O)N(c1cccc(C)c1)C2=O,4.6*,15,5,-0.41,18,10596*,1716,+
COc1ccc(-c2ccc(=O)[nH]n2)cc1,8.2*,21,5,-0.13,4,10236*,1400,+
CCOc1ccccc1N1CCN(S(=O)(=O)c2cccc3nsnc23)CC1,0.48,12,-3,-0.45,5,·,·,·
NC(=O)c1cnn2c(C(F)(F)F)cc(-c3ccccc3)nc12,7.9*,1,5,-0.76,4,17628*,1408,+
CCn1c(=NC(=O)c2ccc(S(=O)(=O)N3CCOCC3)cc2)sc2cccc(OC)c21,0.56,10,1,-0.073,1,·,·,·
O=C(C=C1CCN(c2ncc(C(F)(F)F)cc2Cl)CC1)NNC(=O)Nc1ccc(Cl)cc1,·,·,·,-0.26,·,·,·,·
COc1cc(OC)cc(C(=O)Nn2cc(C(=O)N3CCN(C)CC3)c3ccccc3c2=O)c1,2.9*,9,0,0.92,3,5944*,1800,i
O=C(CN1CCN(c2ccccn2)CC1)Nc1cc(C(F)(F)F)ccc1Cl,0.48,11,6,-1.1,6,·,·,·
CCOC(=O)c1nn(-c2ccc(OC)cc2)c(=O)c2c(N)scc12,5.1*,23,8,1.3,14,6660*,1672,i
CCN(C(=O)c1cc2ccccc2oc1=O)c1ccccc1,·,·,·,-1.4,·,·,·,·
CSc1nsc(SCC(=O)Nc2ccc(C(C)=O)cc2)n1,·,·,·,-0.14,·,·,·,·
COc1ccc(CN2C(=O)c3cccnc3C2Nc2ccc(OC)c(Cl)c2)cc1 (stereo unspecified),7.6*,10,5,2.2,16,13912*,·,+
CCOC(=O)C1CCN(CC(=O)Nc2c(C(=O)OC)[nH]c3cccc(Cl)c23)CC1,3.7*,14,8,0.31,3,9896*,1640,+
CCOC(=O)c1cnc(-n2nc(C)cc2C)nc1NC(C)c1ccccc1 (stereo unspecified),8.3*,20,9,-0.23,13,9080*,1572,+
Cc1cc2ncn(CCOc3ccccc3C#N)c2cc1C,0.17,11,2,1.3,-17,·,·,·
COc1cc2c(cc1OC)CN(S(=O)(=O)c1ccc3c(c1)OCCO3)CC2,5.3*,6,0,0.21,-9,15328*,1404,+
CCCc1[nH]nc2c1C(c1ccc(OC)cc1OC)C(C#N)=C(N)O2 (stereo unspecified),7.7*,7,10,2,32,14308*,1416,+
CC(C)c1ccc(-c2nnn(Cc3nc4ccccc4s3)n2)cc1,1.5,-1,9,0.65,-8,·,·,·
SMILES,D1 mod,HEK293 NFkB inh,E coli RNAP,hDAT+cocaine,AP ELISA ortho,D1 mod confirm,D1 ag no DA,Isoprot counter
Cc1cc(=O)n(CC=C(Cl)Cl)c2ccccc12,2.9*,11,10,-1.5,-5,7272*,1672,i
NC(=O)C1CCN(c2nc(-c3ccccc3)nc3ccccc23)CC1,15*,8,7,2.1,-4,24116*,1564,+
Cc1ccc(S(=O)(=O)NC(CN2CCOCC2)=NCCNS(=O)(=O)c2ccccc2)cc1,0.021,18,1,-0.94,-1,·,·,·
CCOC(=O)c1c(NC(=O)CSc2nnc(-c3ccco3)o2)sc(C(C)=O)c1C,2.9,11,6,0.029,-12,·,·,·
Cc1occc1-c1nnc(SCC(=O)Nc2ccccc2)n1C(C)c1ccccc1 (stereo unspecified),-0.87,11,8,1.7,6,·,·,·
COCCN1C(=O)c2ccccc2C(C(=O)NCCN(C)C)C1c1ccc(F)cc1 (stereo unspecified),-0.084,11,4,-0.37,23,·,·,·
COC(=O)c1ccccc1NC(=O)CN1CCN(C(=O)c2ccco2)CC1,3.2*,3,·,-0.045,·,8328,1732,i
CCCCC(=O)Nc1ccc(Br)cn1,·,·,·,0.33,·,·,·,·
COc1ccc(S(=O)(=O)N2CCN(c3ccccn3)CC2)cc1OC,5.3*,21,9,0.52,-5,6880*,·,i
Cc1cc(C)n(C(=O)C2CCCN2S(=O)(=O)c2ccc(Cl)cc2)n1 (stereo unspecified),-1.2,13,5,·,-15,·,·,·
O=C(CCC(=O)NNC(=O)Nc1ccc(Cl)cc1)NCc1ccccc1,·,·,·,-1.3,·,·,·,·
CCOC(=O)c1ccccc1NC(=O)c1cccs1,7.2*,10,10,-0.24,-4,8864*,1480,+
CCOC(=O)c1c(NC(=O)CSc2nnc(CNC(=O)c3ccco3)n2C)sc2c1CCC2,·,13,-6,0.42,0,·,·,·
C=CCn1c(=O)c2c(C)c(C)sc2n2c(Nc3ccc(OC)cc3)nnc12,3.3*,18,5,-0.59,-4,10192*,1584,i
CCOC(=O)CNC(=O)CSc1nc2cccnc2n1C1CCCCC1,7.6*,6,6,0.67,-11,13776*,·,+
CCOc1ccc(N/C(SC)=C(/C#N)C(N)=O)cc1,5*,17,-8,-0.4,0,6796*,1504,i
CCOC(=O)c1[nH]c(C)c(C(=O)OCC(=O)N2CCc3ccccc32)c1C,·,·,·,-1.1,·,·,·,·
N#Cc1c(-c2ccco2)cc(C2CC2)nc1SCC(=O)c1ccccc1,0.74,4,7,0.92,19,·,·,·
CC1=C(CC(=O)O)c2cc(F)ccc2/C1=C\c1ccc(S(C)=O)cc1 (stereo unspecified),·,·,·,0.9,·,·,·,·

# High-throughput results deposited in PubChem by several laboratories.
